Experimental data reported in ChEMBL document CHEMBL1158589, “Benzimidazole and imidazole inhibitors of histone deacetylases: Synthesis and biological activity” (Bioorg Med Chem Lett, 2010).
Activity calls are given as the source filed them. The calls are words filed in the database; no cut-off is given here.

Molecular target: T1, Protein deacetylase HDAC6 (Homo sapiens, UniProt Q9UBN7)
T1 sequence (Q9UBN7 whole entry): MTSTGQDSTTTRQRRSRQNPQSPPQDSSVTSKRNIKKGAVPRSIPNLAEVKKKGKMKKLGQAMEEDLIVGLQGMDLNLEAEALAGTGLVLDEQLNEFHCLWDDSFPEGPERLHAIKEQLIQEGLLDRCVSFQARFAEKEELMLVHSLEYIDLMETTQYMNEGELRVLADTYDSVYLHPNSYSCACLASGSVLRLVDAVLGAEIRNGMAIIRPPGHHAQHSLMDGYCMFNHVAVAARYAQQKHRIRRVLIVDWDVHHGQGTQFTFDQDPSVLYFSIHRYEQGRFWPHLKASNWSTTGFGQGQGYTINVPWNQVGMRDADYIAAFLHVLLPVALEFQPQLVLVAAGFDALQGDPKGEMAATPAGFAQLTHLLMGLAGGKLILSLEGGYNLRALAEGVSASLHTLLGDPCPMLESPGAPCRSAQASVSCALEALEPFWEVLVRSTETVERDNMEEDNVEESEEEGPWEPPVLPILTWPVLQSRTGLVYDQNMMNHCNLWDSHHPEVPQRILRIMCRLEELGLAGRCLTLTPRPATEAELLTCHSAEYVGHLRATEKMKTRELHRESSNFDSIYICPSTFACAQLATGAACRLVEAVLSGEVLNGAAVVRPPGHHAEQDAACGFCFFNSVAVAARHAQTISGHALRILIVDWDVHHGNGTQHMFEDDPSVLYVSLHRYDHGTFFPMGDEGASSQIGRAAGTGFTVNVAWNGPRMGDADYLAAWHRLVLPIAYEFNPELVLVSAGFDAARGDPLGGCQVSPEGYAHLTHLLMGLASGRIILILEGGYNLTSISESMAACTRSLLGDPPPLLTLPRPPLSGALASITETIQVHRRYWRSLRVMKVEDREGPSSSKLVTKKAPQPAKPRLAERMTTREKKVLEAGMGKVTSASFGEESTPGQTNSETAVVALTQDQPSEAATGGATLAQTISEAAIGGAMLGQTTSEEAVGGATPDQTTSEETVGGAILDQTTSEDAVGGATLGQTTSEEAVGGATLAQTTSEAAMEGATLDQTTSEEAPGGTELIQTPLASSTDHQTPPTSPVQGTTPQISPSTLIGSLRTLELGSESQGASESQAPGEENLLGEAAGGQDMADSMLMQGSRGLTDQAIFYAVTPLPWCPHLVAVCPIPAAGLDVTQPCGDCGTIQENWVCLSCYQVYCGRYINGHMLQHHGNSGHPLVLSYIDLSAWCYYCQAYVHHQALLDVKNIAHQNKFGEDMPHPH
Experiment: Inhibition of human recombinant HDAC6
Settings: not given
How it was run: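 Purified recombinant human HDAC-2 or HDAC-6 at known enzyme concentration with tBOC(Ac)-Lys-AMC as substrate. IC50 is the mean of at least three experiments.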

Compared with CN1CCC[C@@H](n2c(-c3cccc(/C=C/C(=O)NO)c3)nc3ccccc32)C1, Cc1c(Cc2ccccc2)nc(-c2cccc(/C=C/C(=O)NO)c2)n1[C@@H]1CCCN(C)C1 is 1.6-fold lower in IC50: 100 nM for the first, 63 nM for the second. The second is the more potent here.

First: Cc1nc(-c2cccc(/C=C/C(=O)NO)c2)n(CCc2ccccc2)c1C
Second: O=C(/C=C/c1cccc(-c2nc3ccccc3n2CCc2ccccc2)c1)NO
The IC50 of the first is 2-fold higher: 63 nM for the first, 31 nM for the second.

Compared with O=C(/C=C/c1cccc(-c2nc3ccccc3n2-c2ccc(Cl)cc2)c1)NO, O=C(/C=C/c1cccc(-c2nc3ccccc3n2Cc2ccccc2)c1)NO is 1.6-fold lower in IC50: 100 nM for the first, 63 nM for the second. The second is the more potent here.

With O=C(/C=C/c1cccc(-c2nc3ccccc3[nH]2)c1)NO the IC50 was 100 nM.

Molecular target: T2, Histone deacetylase 8 (Homo sapiens, UniProt Q9BY41)
T2 sequence (Q9BY41 whole entry): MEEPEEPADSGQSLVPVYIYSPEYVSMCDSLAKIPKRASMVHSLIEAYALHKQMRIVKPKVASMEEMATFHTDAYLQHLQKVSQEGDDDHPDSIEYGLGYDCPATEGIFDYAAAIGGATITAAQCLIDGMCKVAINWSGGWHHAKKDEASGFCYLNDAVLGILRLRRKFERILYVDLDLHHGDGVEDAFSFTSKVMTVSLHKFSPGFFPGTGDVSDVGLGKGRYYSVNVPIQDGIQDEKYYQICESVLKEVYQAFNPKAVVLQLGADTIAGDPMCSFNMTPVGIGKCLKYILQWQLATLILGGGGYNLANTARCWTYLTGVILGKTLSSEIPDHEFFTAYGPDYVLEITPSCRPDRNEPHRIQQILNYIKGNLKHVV
Experiment: Inhibition of human recombinant HDAC8
Settings: not given

Going from CN1CCC[C@@H](n2c(-c3cccc(/C=C/C(=O)NO)c3)nc3ccccc32)C1 to Cc1c(Cc2ccccc2)nc(-c2cccc(/C=C/C(=O)NO)c2)n1[C@@H]1CCCN(C)C1, the IC50 falls from 200 nM to 79 nM (2.5-fold). The second is the more potent here.

Cc1nc(-c2cccc(/C=C/C(=O)NO)c2)n(CCc2ccccc2)c1C and O=C(/C=C/c1cccc(-c2nc3ccccc3n2CCc2ccccc2)c1)NO are within 1.5-fold of each other in IC50: 31 nM for the first, 25 nM for the second.

O=C(/C=C/c1cccc(-c2nc3ccccc3n2-c2ccc(Cl)cc2)c1)NO and O=C(/C=C/c1cccc(-c2nc3ccccc3n2Cc2ccccc2)c1)NO are within 1.5-fold of each other in IC50: 50 nM for the first, 40 nM for the second.

Molecule O=C(/C=C/c1cccc(-c2nc3ccccc3[nH]2)c1)NO has an IC50 of 63 nM.

Test system: A549
Experiment: Cytotoxicity against human A549 cells assessed as NADH level after 72 hrs by MTS cells
Assay type: functional, cell-based
Settings: A549, 72 h
How it was run: (§1)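 Human A549 lung, HL60 leukemia and PC3 prostate cancer lines incubated with compound for 72 h. Viability read by MTS colorimetric assay from remaining NADH; EC50 calculated; mean of at least two experiments.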

First: CN1CCC[C@@H](n2c(-c3cccc(/C=C/C(=O)NO)c3)nc3ccccc32)C1
Second: Cc1c(Cc2ccccc2)nc(-c2cccc(/C=C/C(=O)NO)c2)n1[C@@H]1CCCN(C)C1
The EC50 of the first is 1.5-fold higher: 300 nM for the first, 200 nM for the second.

First: Cc1nc(-c2cccc(/C=C/C(=O)NO)c2)n(CCc2ccccc2)c1C
Second: O=C(/C=C/c1cccc(-c2nc3ccccc3n2CCc2ccccc2)c1)NO
The EC50 of the first is 6.2-fold lower: 400 nM for the first, 2500 nM for the second. The first is the more potent here.

O=C(/C=C/c1cccc(-c2nc3ccccc3n2-c2ccc(Cl)cc2)c1)NO and O=C(/C=C/c1cccc(-c2nc3ccccc3n2Cc2ccccc2)c1)NO are the same in EC50: 6300 nM for the first, 6300 nM for the second.

Molecule O=C(/C=C/c1cccc(-c2nc3ccccc3[nH]2)c1)NO has an EC50 of 25000 nM.

Test system: HL-60
Experiment: Cytotoxicity against human HL60 cells assessed as NADH level after 72 hrs by MTS cells
Assay type: functional, cell-based
Settings: HL-60, 72 h
How it was run: as §1

First: CN1CCC[C@@H](n2c(-c3cccc(/C=C/C(=O)NO)c3)nc3ccccc32)C1
Second: Cc1c(Cc2ccccc2)nc(-c2cccc(/C=C/C(=O)NO)c2)n1[C@@H]1CCCN(C)C1
The EC50 of the first is 2-fold higher: 40 nM for the first, 20 nM for the second. The second is the more potent here.

Compared with Cc1nc(-c2cccc(/C=C/C(=O)NO)c2)n(CCc2ccccc2)c1C, O=C(/C=C/c1cccc(-c2nc3ccccc3n2CCc2ccccc2)c1)NO is 3.8-fold higher in EC50: 80 nM for the first, 300 nM for the second. The first is the more potent here.

Going from O=C(/C=C/c1cccc(-c2nc3ccccc3n2-c2ccc(Cl)cc2)c1)NO to O=C(/C=C/c1cccc(-c2nc3ccccc3n2Cc2ccccc2)c1)NO, the EC50 rises from 800 nM to 5000 nM (6.2-fold). The first is the more potent here.

Work on O=C(/C=C/c1cccc(-c2nc3ccccc3[nH]2)c1)NO yielded an EC50 of 3100 nM.

Test system: PC-3
Experiment: Cytotoxicity against human PC3 cells assessed as NADH level after 72 hrs by MTS cells
Assay type: functional, cell-based
Settings: PC-3, 72 h
How it was run: as §1

First: CN1CCC[C@@H](n2c(-c3cccc(/C=C/C(=O)NO)c3)nc3ccccc32)C1
Second: Cc1c(Cc2ccccc2)nc(-c2cccc(/C=C/C(=O)NO)c2)n1[C@@H]1CCCN(C)C1
The EC50 of the first is 2-fold lower: 50 nM for the first, 100 nM for the second. The first is the more potent here.

Going from Cc1nc(-c2cccc(/C=C/C(=O)NO)c2)n(CCc2ccccc2)c1C to O=C(/C=C/c1cccc(-c2nc3ccccc3n2CCc2ccccc2)c1)NO, the EC50 rises from 200 nM to 400 nM (2-fold).

First: O=C(/C=C/c1cccc(-c2nc3ccccc3n2-c2ccc(Cl)cc2)c1)NO
Second: O=C(/C=C/c1cccc(-c2nc3ccccc3n2Cc2ccccc2)c1)NO
The EC50 of the first is 2.1-fold higher: 2500 nM for the first, 1200 nM for the second. The second is the more potent here.

O=C(/C=C/c1cccc(-c2nc3ccccc3[nH]2)c1)NO showed an EC50 of 10000 nM.

Test system: HL-60
Experiment: Induction of histone H3 hyperacetylation in human HL60 cells after 4 hrs by Western blotting
Assay type: functional, cell-based
Settings: HL-60, 4 h
How it was run: (§2)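 HL60 leukemia cells exposed 4 h to 2.5-fold serial dilutions of compound, DMSO control. Whole-cell lysates Western blotted for acetylated histone H3 and H4, PCNA as loading control. Signals quantified to give the half-maximal response concentration.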

In the case of CN1CCC[C@@H](n2c(-c3cccc(/C=C/C(=O)NO)c3)nc3ccccc32)C1, the EC50 is reported as 100 nM.

Test system: HL-60
Experiment: Induction of histone H4 hyperacetylation in human HL60 cells after 4 hrs by Western blotting
Assay type: functional, cell-based
Settings: HL-60, 4 h
How it was run: as §2

With CN1CCC[C@@H](n2c(-c3cccc(/C=C/C(=O)NO)c3)nc3ccccc32)C1 the EC50 was 110 nM.

Test system: not listed separately
Experiment: Inhibition of HDAC assessed as induction of p21WAF1 expression in engineered cell line by luciferase reporter gene assay
Settings: not given

Work on CN1CCC[C@@H](n2c(-c3cccc(/C=C/C(=O)NO)c3)nc3ccccc32)C1 yielded an EC50 of 1000 nM.

Test system: PANC-1
Experiment: Induction of histone H3 hyperacetylation in human PANC1 cells xenografted in mouse at 50 mg/kg, ip
Assay type: functional, organism-based
Set-up: dose 50 mg/kg
Settings: not given
How it was run: (§3)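 Mice bearing PANC-1 tumors given a single intraperitoneal dose of 50 mg/kg, vehicle control. Tumors harvested at set time points up to about 24 h. Whole tissue lysates Western blotted with antibodies to acetylated histone H3 or H4, actin as loading control.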

In the case of CN1CCC[C@@H](n2c(-c3cccc(/C=C/C(=O)NO)c3)nc3ccccc32)C1, the Activity is reported as “Active”.

Test system: HCT-116
Experiment: Antitumor activity against human HCT116 cells xenografted in mouse assessed as tumor growth inhibition at 15 mg/kg, ip qd for 5 days per week
Assay type: functional
Settings: route intraperitoneal
How it was run: (§4)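 Human HCT116 colon xenografts in mice; intraperitoneal dosing qdx5 per week, 15 doses in total. %T/C calculated when vehicle-treated mice reached 1 g median tumor size, 10 days after the last dose.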

Work on CN1CCC[C@@H](n2c(-c3cccc(/C=C/C(=O)NO)c3)nc3ccccc32)C1 yielded a T/C of 66%.

Test system: HCT-116
Experiment: Antitumor activity against human HCT116 cells xenografted in mouse assessed as tumor growth inhibition at 25 mg/kg, ip qd for 5 days per week
Assay type: functional
Settings: route intraperitoneal
How it was run: as §4

CN1CCC[C@@H](n2c(-c3cccc(/C=C/C(=O)NO)c3)nc3ccccc32)C1 showed a T/C of 47%.

Test system: HCT-116
Experiment: Antitumor activity against human HCT116 cells xenografted in mouse assessed as tumor growth inhibition at 40 mg/kg, ip qd for 5 days per week
Assay type: functional
Settings: route intraperitoneal
How it was run: as §4

For CN1CCC[C@@H](n2c(-c3cccc(/C=C/C(=O)NO)c3)nc3ccccc32)C1, the T/C was 45%.

Test system: Mus musculus
Experiment: Toxicity in human HCT116 cells xenografted mouse assessed as change in body weight at 15 mg/kg, […]
Assay type: organism-based, HCT-116
Set-up: dose 15 mg/kg, route intraperitoneal
Settings: in vivo, ip, 120 h

For CN1CCC[C@@H](n2c(-c3cccc(/C=C/C(=O)NO)c3)nc3ccccc32)C1, the Activity was 1.7%.

Test system: Mus musculus
Experiment: Toxicity in human HCT116 cells xenografted mouse assessed as change in body weight at 25 mg/kg, […]
Assay type: organism-based, HCT-116
Set-up: dose 25 mg/kg, route intraperitoneal
Settings: in vivo, ip, 120 h

CN1CCC[C@@H](n2c(-c3cccc(/C=C/C(=O)NO)c3)nc3ccccc32)C1 showed an Activity of -2.5%.

Test system: Mus musculus
Experiment: Toxicity in human HCT116 cells xenografted mouse assessed as change in body weight at 40 mg/kg, […]
Assay type: organism-based, HCT-116
Set-up: dose 40 mg/kg, route intraperitoneal
Settings: in vivo, ip, 120 h

CN1CCC[C@@H](n2c(-c3cccc(/C=C/C(=O)NO)c3)nc3ccccc32)C1 gave an Activity of -3.6%.

Test system: PANC-1
Experiment: Induction of histone H4 hyperacetylation in human PANC1 cells xenografted in mouse at 50 mg/kg, ip
Assay type: functional, organism-based
Set-up: dose 50 mg/kg
Settings: not given
How it was run: as §3

With CN1CCC[C@@H](n2c(-c3cccc(/C=C/C(=O)NO)c3)nc3ccccc32)C1 the Activity was “Active”.
